Source: ChEMBL document CHEMBL2390943, “Synthesis and preliminary evaluation steroidal antiestrogen-geldanamycin conjugates” (Bioorg Med Chem Lett, 2013)

Columns and labels:
MCF7 [1] = test: Ratio of IC50 for estrogen receptor deficient human […] cells to IC50 for human MCF7 cells expressing estrogen receptor; type: functional
[2] = target: T1, Estrogen receptor (Homo sapiens) (UniProt P03372); test: Relative binding affinity to estrogen receptor-alpha (unknown origin)
T1 sequence (whole entry): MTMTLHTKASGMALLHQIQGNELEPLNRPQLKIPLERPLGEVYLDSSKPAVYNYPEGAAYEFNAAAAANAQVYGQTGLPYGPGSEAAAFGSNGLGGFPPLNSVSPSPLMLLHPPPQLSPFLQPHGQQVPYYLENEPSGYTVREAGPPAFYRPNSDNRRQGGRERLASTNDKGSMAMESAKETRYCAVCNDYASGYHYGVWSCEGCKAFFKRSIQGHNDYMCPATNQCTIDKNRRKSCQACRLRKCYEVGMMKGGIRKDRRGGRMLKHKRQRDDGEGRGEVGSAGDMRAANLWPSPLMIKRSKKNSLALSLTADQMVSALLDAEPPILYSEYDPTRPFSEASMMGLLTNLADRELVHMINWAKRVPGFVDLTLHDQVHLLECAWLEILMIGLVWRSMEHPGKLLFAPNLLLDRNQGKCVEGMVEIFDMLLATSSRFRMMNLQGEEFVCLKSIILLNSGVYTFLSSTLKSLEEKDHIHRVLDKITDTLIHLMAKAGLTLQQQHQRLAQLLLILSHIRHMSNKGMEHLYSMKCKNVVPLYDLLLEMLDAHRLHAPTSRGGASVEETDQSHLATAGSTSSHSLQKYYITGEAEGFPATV

MCF7 [3] = test: Antiproliferative activity against human MCF7 cells expressing estrogen receptor after 72 hrs; type: functional, cell-based; conditions: MCF7, 72 h
Outline: (§1)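 Proliferation inhibition was measured in MCF-7 (ER-expressing) and SKBr3 (ER-lacking) human breast cancer cells. IC50 was taken as the concentration giving 50% inhibition.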

SK-BR-3 = test: Antiproliferative activity against estrogen receptor deficient human SKBR3 cells after 72 hrs; type: functional, cell-based; conditions: SK-BR-3, 72 h; outline: as §1

SMILES	IC50 (MCF7 [3]) [nM]	IC50 (SK-BR-3) [nM]	Ratio IC50 (MCF7 [1])	RBA [2] [%]
COc1cccc2c1C(=O)c1c(O)c3c(c(O)c1C2=O)C[C@@](O)(/C(CO)=N/NC(=O)c1ccc(OCCOCCOCCOCCOCc2cn(CCOCCOCCOCCN(C)CCOc4ccc([C@H]5C[C@]6(C)[C@@H](O)CC[C@H]6[C@@H]6CCc7cc(O)ccc7[C@H]65)cc4)nn2)cc1)C[C@@H]3O[C@H]1C[C@H](N)[C@H](O)[C@H](C)O1			7	
C#CCN(C)CCOc1ccc([C@H]2C[C@]3(C)[C@@H](O)CC[C@H]3[C@@H]3CCc4cc(O)ccc4[C@H]32)cc1				39
CO[C@@]12[C@H](COC(N)=O)C3=C(C(=O)C(C)=C(NCc4cn(CCOCCOCCOc5ccc([C@H]6C[C@]7(C)[C@@H](O)CC[C@H]7[C@@H]7CCc8cc(O)ccc8[C@H]76)cc5)nn4)C3=O)N1C[C@H]1[C@@H]2N1C (stereo not given in full)				7
COC1=C2C[C@@H](C)C[C@H](OC)[C@H](O)[C@@H](C)/C=C(\C)[C@H](OC(N)=O)[C@@H](OC)/C=C\C=C(/C)C(=O)NC(=CC1=O)C2=O [GELDANAMYCIN]	9.8	8.5		

Further lines, with some results ahead:

IC50 (MCF7 [3]) [nM]	IC50 (SK-BR-3) [nM]	SMILES	Ratio IC50 (MCF7 [1])	RBA [2] [%]
15200		CO[C@H]1/C=C\C=C(/C)C(=O)NC2=CC(=O)C(NCCCCCNC(=O)c3ccc(CC4CCCCc5c(nnn5CCOc5ccc([C@H]6C[C@]7(C)[C@@H](O)CC[C@H]7[C@@H]7CCc8cc(O)ccc8[C@H]76)cc5)C4(F)F)cc3)=C(C[C@@H](C)C[C@H](OC)[C@H](O)[C@@H](C)/C=C(\C)[C@@H]1OC(N)=O)C2=O (stereo in doubt)		
102	41	CO[C@H]1/C=C\C=C(/C)C(=O)NC2=CC(=O)C(NCCOCCOCCOCCc3cn(CN(C)CCOc4ccc([C@H]5C[C@]6(C)[C@@H](O)CC[C@H]6[C@@H]6CCc7cc(O)ccc7[C@H]65)cc4)nn3)=C(C[C@@H](C)C[C@H](OC)[C@H](O)[C@@H](C)/C=C(\C)[C@@H]1OC(N)=O)C2=O (stereo in doubt)		
1150	710	CO[C@H]1/C=C\C=C(/C)C(=O)NC2=CC(=O)C(NCc3cn(CCOc4ccc([C@H]5C[C@]6(C)[C@@H](O)CC[C@H]6[C@@H]6CCc7cc(O)ccc7[C@H]65)cc4)nn3)=C(C[C@@H](C)C[C@H](OC)[C@H](O)[C@@H](C)/C=C(\C)[C@@H]1OC(N)=O)C2=O (stereo in doubt)		
